# In ChEMBL document CHEMBL1130274, “Fibrinogen receptor (GPIIb-IIIa) antagonists derived from 5,6-bicyclic templates. Amidinoindoles, amidinoindazoles, and amidinobenzofurans containing the N-alpha-sulfonamide carboxylic acid function as potent platelet aggregation inhibitors” (J Med Chem, 1997):
# Columns and labels:
# Type in all cases: protein-complex assay
# Integrin alpha-V/beta-3 [1] = target: T1, Integrin alpha-V/beta-3 (Homo sapiens, UniProt P05106+P06756); test: Inhibition of vitronectin binding to the purified immobilized vitronectin receptor (alpha v, beta 3).
# Summary of the method: (§1)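 Solid-phase microtiter assay. Purified integrin (GPIIb-IIIa or αvβ3) was coated at 1 μg/well overnight at 4 °C in Tris pH 7.4 buffer with CaCl2, then blocked with 35 mg/mL BSA for 2–3 h. Biotinylated fibrinogen or vitronectin (20 nM final) plus compound was incubated 3 h at room temperature. Bound ligand was detected with alkaline phosphatase anti-biotin antibody and pNPP at 405 nm.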
# [2] = target: Integrin alpha-IIb/beta-3 (Homo sapiens, UniProt P05106+P08514); test: Inhibitory activity of fibrinogen binding to purified immobilized glycoprotein (fibrinogen receptor).
# Integrin alpha-V/beta-3 [3] = target: T1, Integrin alpha-V/beta-3; test: Inhibition of vitronectin binding to purified immobilized vitronectin receptor alpha v beta3; summary of the method: as §1
# Sequence of Integrin alpha-IIb/beta-3 (P05106 27-788 limits assumed): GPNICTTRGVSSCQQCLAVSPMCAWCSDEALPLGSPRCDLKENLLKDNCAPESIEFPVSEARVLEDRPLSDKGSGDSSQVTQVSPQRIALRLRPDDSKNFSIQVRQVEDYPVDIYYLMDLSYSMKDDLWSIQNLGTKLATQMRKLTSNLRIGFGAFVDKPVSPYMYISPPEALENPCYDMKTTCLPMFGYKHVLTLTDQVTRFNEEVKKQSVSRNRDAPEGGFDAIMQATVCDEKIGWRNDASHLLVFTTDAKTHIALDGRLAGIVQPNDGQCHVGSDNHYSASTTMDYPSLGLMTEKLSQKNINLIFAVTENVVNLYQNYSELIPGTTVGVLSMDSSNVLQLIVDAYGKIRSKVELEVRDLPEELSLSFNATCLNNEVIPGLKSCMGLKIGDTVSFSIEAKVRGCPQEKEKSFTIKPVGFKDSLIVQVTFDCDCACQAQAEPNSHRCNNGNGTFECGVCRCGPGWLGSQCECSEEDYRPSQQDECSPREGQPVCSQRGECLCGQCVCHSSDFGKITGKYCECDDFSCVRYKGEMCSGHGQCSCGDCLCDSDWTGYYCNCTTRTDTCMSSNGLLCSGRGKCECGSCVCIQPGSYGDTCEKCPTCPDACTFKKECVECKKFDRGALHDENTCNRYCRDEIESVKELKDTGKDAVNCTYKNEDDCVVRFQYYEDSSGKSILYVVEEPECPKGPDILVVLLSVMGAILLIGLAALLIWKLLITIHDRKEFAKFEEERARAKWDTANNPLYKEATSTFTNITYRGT
# Sequence of Integrin alpha-IIb/beta-3 (P08514 32-887 limits assumed): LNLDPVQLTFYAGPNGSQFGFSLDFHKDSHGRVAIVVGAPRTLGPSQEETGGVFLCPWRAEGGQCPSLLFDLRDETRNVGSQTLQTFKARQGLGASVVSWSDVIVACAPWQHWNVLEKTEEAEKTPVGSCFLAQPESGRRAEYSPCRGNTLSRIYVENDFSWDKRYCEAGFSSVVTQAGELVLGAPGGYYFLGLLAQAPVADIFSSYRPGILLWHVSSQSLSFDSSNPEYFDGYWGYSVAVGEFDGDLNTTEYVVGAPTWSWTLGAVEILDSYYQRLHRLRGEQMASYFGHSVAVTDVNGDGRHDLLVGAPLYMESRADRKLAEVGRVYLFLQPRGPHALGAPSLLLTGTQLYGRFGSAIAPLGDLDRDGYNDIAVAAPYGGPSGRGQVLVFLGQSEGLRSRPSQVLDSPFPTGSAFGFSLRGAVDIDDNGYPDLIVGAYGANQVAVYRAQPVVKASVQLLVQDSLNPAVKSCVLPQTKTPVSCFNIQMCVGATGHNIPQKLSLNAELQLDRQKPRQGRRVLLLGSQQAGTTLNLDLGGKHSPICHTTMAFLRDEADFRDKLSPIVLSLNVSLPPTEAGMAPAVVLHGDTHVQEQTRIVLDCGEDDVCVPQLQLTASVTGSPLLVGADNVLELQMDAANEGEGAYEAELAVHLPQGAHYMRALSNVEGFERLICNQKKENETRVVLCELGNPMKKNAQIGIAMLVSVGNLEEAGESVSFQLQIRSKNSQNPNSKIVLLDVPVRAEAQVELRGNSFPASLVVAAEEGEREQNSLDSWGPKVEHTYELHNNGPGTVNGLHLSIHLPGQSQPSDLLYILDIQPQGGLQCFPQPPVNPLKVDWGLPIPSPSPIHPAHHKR
# Sequence of Integrin alpha-IIb/beta-3 (P08514 891-1039 limits assumed): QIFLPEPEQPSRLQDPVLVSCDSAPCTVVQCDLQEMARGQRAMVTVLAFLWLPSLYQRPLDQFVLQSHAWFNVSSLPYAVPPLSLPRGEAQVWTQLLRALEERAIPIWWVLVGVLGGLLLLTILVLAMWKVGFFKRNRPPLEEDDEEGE
# T1 sequence (P05106 27-788 limits assumed): as the sequence (P05106 27-788 limits assumed) above
# T1 sequence (P06756 31-889 limits assumed): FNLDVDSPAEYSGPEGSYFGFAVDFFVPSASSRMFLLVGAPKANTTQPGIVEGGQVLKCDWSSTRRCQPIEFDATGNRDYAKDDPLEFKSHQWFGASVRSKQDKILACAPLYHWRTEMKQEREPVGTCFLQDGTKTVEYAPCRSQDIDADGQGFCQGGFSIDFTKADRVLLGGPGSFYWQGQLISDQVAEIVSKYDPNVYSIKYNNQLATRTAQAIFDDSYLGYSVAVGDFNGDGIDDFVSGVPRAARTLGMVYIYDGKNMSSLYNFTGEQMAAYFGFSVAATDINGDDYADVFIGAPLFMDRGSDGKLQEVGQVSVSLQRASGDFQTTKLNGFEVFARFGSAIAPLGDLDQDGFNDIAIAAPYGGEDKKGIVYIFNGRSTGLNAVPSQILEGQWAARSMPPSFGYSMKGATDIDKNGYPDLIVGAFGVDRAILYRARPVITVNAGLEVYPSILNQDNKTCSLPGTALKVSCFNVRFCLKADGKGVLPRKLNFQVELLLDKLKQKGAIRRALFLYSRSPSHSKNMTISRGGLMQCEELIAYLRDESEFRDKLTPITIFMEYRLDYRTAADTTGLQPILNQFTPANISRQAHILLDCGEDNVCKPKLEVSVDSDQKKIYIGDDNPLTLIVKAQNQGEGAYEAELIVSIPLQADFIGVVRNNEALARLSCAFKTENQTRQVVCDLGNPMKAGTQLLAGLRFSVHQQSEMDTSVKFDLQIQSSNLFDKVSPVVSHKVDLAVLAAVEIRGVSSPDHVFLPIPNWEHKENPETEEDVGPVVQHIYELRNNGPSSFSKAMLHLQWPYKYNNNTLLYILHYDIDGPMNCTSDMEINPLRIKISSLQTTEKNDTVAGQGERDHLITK
# T1 sequence (P06756 891-1048 limits assumed): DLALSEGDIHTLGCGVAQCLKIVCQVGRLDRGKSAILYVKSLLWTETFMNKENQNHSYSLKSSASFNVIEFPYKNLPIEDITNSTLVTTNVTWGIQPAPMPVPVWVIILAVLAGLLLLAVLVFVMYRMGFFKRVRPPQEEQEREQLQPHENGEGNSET
Compound,IC50 (Integrin alpha-V/beta-3 [1]) [nM],IC50 [2] [nM],IC50 (Integrin alpha-V/beta-3 [3]) [nM]
CCCCS(=O)(=O)NC(CNC(=O)CCNC(=O)c1c[nH]c2cc(C(=N)N)ccc12)C(=O)O (stereo not given),> 100000,2,
N=C(N)c1ccc2oc(C(=O)NCCC(=O)NC(CC(=O)O)c3cc(F)cc(F)c3)cc2c1 (stereo not given),> 100000,100,
COc1ccc(C(CC(=O)O)NC(=O)CCNC(=O)c2cc3cc(C(=N)N)ccc3o2)cc1OC (stereo not given),,40,
N=C(N)c1ccc2oc(C(=O)NCCC(=O)NC[C@H](N)C(=O)O)cc2c1,> 100000,40,
CC(CC(=O)NC(CC(=O)O)c1ccccc1)NC(=O)c1cc2cc(C(=N)N)ccc2o1 (stereo not given),> 100000,20,
N=C(N)c1ccc2oc(C(=O)N3CCC[C@@H]3C(=O)NC(CC(=O)O)c3ccccc3)cc2c1 (stereo not given in full),,1000,
N=C(N)c1ccc2oc(C(=O)N3CCCC(C(=O)NC(CC(=O)O)c4ccccc4)C3)cc2c1 (stereo not given),,400,
N=C(N)c1ccc2oc(C(=O)NCCC(=O)NC(CC(=O)O)c3cccnc3)cc2c1 (stereo not given),100000,40,
N=C(N)c1ccc2oc(C(=O)NCCC(=O)NC(CC(=O)O)C(F)(F)F)cc2c1 (stereo not given),> 100000,40,
C#CC(CC(=O)O)NC(=O)CCNC(=O)c1cc2cc(C(=N)N)ccc2o1 (stereo not given),> 100000,40,
N=C(N)c1ccc2oc(C(=O)NCCC(=O)NC[C@H](NS(=O)(=O)c3ccccc3)C(=O)O)cc2c1,> 100000,1.8,
CCCCS(=O)(=O)N[C@@H](CNC(=O)CCNC(=O)c1cc2cc(C(=N)N)ccc2o1)C(=O)O,> 100000,2,
CN(CCC(=O)NC(CC(=O)O)c1ccccc1)C(=O)c1cc2cc(C(=N)N)ccc2o1 (stereo not given),> 100000,150,
N=C(N)c1ccc2oc(C(=O)NCCC(=O)NC(CC(=O)O)c3ccccc3)cc2c1 (stereo not given),60000,150,
CN(C)c1cccc2c(S(=O)(=O)N[C@@H](CNC(=O)CCNC(=O)c3cc4cc(C(=N)N)ccc4o3)C(=O)O)cccc12,> 100000,2,
N=C(N)c1ccc2oc(C(=O)NCCC(=O)NC(CC(=O)O)c3cc(F)ccc3F)cc2c1 (stereo not given),> 100000,125,
N=C(N)c1ccc2oc(C(=O)NCCC(=O)NC(CC(=O)O)c3ccc(F)c(F)c3)cc2c1 (stereo not given),> 100000,200,
N=C(N)c1ccc2oc(C(=O)NCCC(=O)NC[C@H](NS(=O)(=O)c3ccc(I)cc3)C(=O)O)cc2c1,> 100000,2,
N=C(N)c1ccc2oc(C(=O)NCCC(=O)NCCC(=O)O)cc2c1,> 100000,20,
CCCCS(=O)(=O)NC(CNC(=O)CCNC(=O)c1[nH]nc2cc(C(=N)N)ccc12)C(=O)O (stereo not given),> 100000,2,
N=C(N)c1ccc2oc(C(=O)N3Cc4ccccc4CC3C(=O)NC(CC(=O)O)c3ccccc3)cc2c1 (stereo not given),,500,

# The remaining lines, values ahead:
IC50 (Integrin alpha-V/beta-3 [1]) [nM],IC50 [2] [nM],IC50 (Integrin alpha-V/beta-3 [3]) [nM],Compound
,> 100000,,CC(C)(NC(=O)c1cc2cc(C(=N)N)ccc2[nH]1)C(=O)NC(CC(=O)O)c1ccccc1 (stereo not given)
,6000,,N=C(N)c1ccc2[nH]c(C(=O)N3CCC(C(=O)NC(CC(=O)O)c4ccccc4)CC3)cc2c1 (stereo not given)
,50000,,N=C(N)c1ccc2[nH]c(C(=O)Nc3cccc(C(=O)NC(CC(=O)O)c4ccccc4)c3)cc2c1 (stereo not given)
,20,> 100000,CN(CCC(=O)NC(CC(=O)O)c1ccccc1)C(=O)c1cc2cc(C(=N)N)ccc2[nH]1 (stereo not given)
,1000,,N=C(N)c1ccc2[nH]c(C(=O)NCCC(=O)NC(CC(=O)O)c3ccccc3)cc2c1 (stereo not given)
,10000,,N=C(N)c1ccc2[nH]c(C(=O)NCC(=O)NC(CC(=O)O)c3ccccc3)cc2c1 (stereo not given)
125000,2500,,CC(CC(=O)NC(CC(=O)O)c1ccccc1)NC(=O)c1cc2cc(C(=N)N)ccc2[nH]1 (stereo not given)
,10000,,CN(CC(=O)NC(CC(=O)O)c1ccccc1)C(=O)c1cc2cc(C(=N)N)ccc2[nH]1 (stereo not given)
,10000,,N=C(N)c1ccc2[nH]c(C(=O)NC(CC(=O)NC(CC(=O)O)c3ccccc3)C(F)(F)F)cc2c1 (stereo not given)
,300,,N=C(N)c1ccc2oc(C(=O)NCC(=O)NC(CC(=O)O)c3ccccc3)cc2c1 (stereo not given)
